Active and inactive are the calls of the source.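 How the source made its calls: active means inhibition of 50% or more of probe labeling of the enzyme band; inactive means inhibition below 50%.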
The compounds below were run against Diacylglycerol lipase-beta (Mus musculus) (UniProt Q91WC9) (assay: mouse DAGLb inhibitors by competitive ABPP, late-stage follow-up, biochemical, gel-based fluorescence, overexpressed mouse, set 2 (AID 602299)). Details: HEK293T membrane overexpressed mouse DAGLb, at 10 µM, hits give high values.
Sequence of Diacylglycerol lipase-beta (Mus musculus) (Q91WC9 whole entry, looked up): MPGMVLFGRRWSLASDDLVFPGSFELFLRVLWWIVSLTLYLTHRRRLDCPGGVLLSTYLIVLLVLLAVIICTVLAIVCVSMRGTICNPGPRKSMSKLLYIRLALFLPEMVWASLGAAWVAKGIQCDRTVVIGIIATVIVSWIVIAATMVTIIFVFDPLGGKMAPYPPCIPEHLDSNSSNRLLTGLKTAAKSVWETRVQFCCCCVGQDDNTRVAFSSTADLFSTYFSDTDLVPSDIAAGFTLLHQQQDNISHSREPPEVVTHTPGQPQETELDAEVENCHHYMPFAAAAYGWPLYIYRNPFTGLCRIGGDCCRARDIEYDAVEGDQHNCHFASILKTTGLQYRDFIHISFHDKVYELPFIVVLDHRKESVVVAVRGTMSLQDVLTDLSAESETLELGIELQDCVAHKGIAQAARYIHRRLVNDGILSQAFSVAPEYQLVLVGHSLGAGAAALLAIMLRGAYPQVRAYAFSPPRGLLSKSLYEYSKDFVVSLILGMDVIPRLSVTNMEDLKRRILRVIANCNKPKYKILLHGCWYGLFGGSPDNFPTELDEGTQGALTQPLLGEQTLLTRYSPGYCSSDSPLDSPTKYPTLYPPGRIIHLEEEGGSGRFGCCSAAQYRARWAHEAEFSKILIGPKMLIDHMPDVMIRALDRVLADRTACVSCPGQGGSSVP
Procedure, shortened: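 Material: membrane proteome of HEK293T cells transiently overexpressing mouse DAGLb; input: 0.3 mg/mL membrane protein; reagent: HT-01 probe, 1 µM; controls: DMSO-only high, gel background low; signal: reducing SDS-PAGE with in-gel fluorescence; times: 30 min compound pre-incubation then 30 min probe labeling, 37 °C; read-out basis: % inhibition from band optical density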
For `O=C(N1CCCCC1c1ccccc1)n1cc(C(O)(c2ccccc2)c2ccccc2)nn1` (stereo not drawn), the inhibition was 39% (inactive). `COc1ccc(-c2ccc(-c3cn(C(=O)N4CCCCC4c4ccccc4)nn3)cc2)cc1` (stereo not drawn) was tested, and the inhibition was 11% (inactive). An inhibition of 98% was found for `COc1ccccc1-c1ccc(-c2cn(C(=O)N3CCC(Cc4ccccc4)CC3)nn2)cc1` in this work. An inhibition of 59% was found for `O=C(N1CCCCC1CCc1ccccc1)n1cc(-c2ccc(-c3ccccc3)cc2)nn1` (stereo not drawn) in this work. An inhibition of 64% was found for `COc1ccccc1-c1ccc(-c2cn(C(=O)N3CCCCC3c3ccccc3)nn2)cc1` (stereo not drawn) in this work. An inhibition of 50% was found for `O=C(N1CCCCC1c1ccccc1)n1cc(-c2ccc(-c3ccccc3)cc2)nn1` (stereo not drawn) in this work. An inhibition of 69% was found for `COc1ccccc1-c1ccc(-c2cn(C(=O)N3CCCCC3CCc3ccccc3)nn2)cc1` (stereo not drawn) in this work. An inhibition of 99% was found for `COc1ccccc1-c1ccc(-c2cn(C(=O)N3CCCC(Cc4ccccc4)C3)nn2)cc1` (stereo not drawn) in this work.
